Legend:
[1] = target: Matrix metalloproteinase-9 (Homo sapiens, UniProt P14780); experiment: Inhibition of MMP9 by fluorometric assay
[2] = target: T1, Disintegrin and metalloproteinase domain-containing protein 17 (Homo sapiens, UniProt P78536); experiment: Inhibition of human recombinant ADAM17 by fluorometric assay
[3] = target: T2, Disintegrin and metalloproteinase domain-containing protein 10 (Homo sapiens, UniProt O14672); experiment: Inhibition of human recombinant ADAM10 by fluorometric assay
T2 sequence (O14672 whole entry): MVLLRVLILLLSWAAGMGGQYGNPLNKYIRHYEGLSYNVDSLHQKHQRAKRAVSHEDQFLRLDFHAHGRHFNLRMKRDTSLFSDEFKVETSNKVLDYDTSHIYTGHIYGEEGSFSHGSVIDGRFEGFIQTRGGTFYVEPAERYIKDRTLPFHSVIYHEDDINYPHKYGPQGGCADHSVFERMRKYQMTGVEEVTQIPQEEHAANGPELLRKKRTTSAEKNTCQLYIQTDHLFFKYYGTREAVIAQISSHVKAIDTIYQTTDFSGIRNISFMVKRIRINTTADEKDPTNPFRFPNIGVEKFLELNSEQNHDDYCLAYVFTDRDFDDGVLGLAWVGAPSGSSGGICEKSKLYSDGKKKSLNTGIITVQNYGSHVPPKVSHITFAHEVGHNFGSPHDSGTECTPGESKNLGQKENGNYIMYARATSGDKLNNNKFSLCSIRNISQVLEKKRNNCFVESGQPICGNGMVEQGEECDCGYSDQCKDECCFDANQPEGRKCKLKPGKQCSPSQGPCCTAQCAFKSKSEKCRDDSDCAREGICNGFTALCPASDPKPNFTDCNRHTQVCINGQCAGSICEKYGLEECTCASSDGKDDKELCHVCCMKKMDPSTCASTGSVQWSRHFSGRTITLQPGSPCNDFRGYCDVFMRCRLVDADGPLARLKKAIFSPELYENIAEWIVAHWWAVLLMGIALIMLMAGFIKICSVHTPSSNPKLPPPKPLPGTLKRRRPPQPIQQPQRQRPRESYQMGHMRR
In short: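 Recombinant human ADAM-10 (20 nM) preincubated with seven inhibitor concentrations for 1 h at 37 °C in Tris 25 mM, ZnCl2 25 μM, Brij-35 0.005%, pH 9. Fluorogenic substrate Mca-Lys-Pro-Leu-Gly-Leu-Dap(Dnp)-Ala-Arg-NH2 at 10 μM final. Fluorescence (ex 325/em 395 nm) monitored every 15 s for 20 min. IC50 from initial velocities versus inhibitor-free control; mean of three independent experiments in duplicate.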

[4] = target: 72 kDa type IV collagenase (Homo sapiens, UniProt P08253)
[5] = target: Matrix metalloproteinase-14 (Homo sapiens, UniProt P50281); experiment: Inhibition of human recombinant MMP14 by fluorometric assay
In short: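 Fluorogenic substrate Mca-Lys-Pro-Leu-Gly-Leu-Dap(Dnp)-Ala-Arg-NH2 (2 μM final). Enzymes: APMA-activated (2 mM, 2 h, 37 °C) pro-MMP-1 at 2.0 nM; MMP-14 catalytic domain at 1.0 nM. Each enzyme preincubated 4 h at 25 °C with seven inhibitor concentrations in Tris 50 mM pH 7.5, NaCl, CaCl2, Brij-35, 1% DMSO. Fluorescence (ex 325/em 395 nm) read every 15 s for 20 min.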

Interstitial collagenase = target: T3, Interstitial collagenase (Homo sapiens, UniProt P03956); experiment: Inhibition of MMP1 by fluorometric assay
T3 sequence (P03956 whole entry): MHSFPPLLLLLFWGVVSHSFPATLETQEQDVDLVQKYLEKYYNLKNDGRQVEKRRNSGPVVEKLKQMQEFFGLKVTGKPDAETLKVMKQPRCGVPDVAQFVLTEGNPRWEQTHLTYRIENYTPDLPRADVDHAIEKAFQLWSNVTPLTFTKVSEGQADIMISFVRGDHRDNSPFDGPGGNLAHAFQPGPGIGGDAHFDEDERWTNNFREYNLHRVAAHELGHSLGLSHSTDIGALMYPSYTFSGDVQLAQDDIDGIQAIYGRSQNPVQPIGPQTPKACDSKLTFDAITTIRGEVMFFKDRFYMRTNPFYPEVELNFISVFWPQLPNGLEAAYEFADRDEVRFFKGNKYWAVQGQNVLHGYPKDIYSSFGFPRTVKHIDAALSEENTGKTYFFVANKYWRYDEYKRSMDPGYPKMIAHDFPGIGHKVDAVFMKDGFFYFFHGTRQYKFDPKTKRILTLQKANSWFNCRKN

[6] = target: T1, Disintegrin and metalloproteinase domain-containing protein 17; details: for inhibition: A2774, at 10 µM; for IC50: A2774
SK-OV-3 = experiment: Cytotoxicity against human SKOV3 cells after 72 hrs by MTT assay; type: cell-based; details: sk-ov-3, 72 h
In short: (§1)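 Cell lines grown in RPMI 1640 with 10% heat-inactivated FCS, 2 mM glutamine and penicillin-streptomycin at 37 °C, 5% CO2. Seeded at 2 × 10^3 cells/well and exposed to a range of inhibitor concentrations (DMSO stocks) for 24, 48 or 72 h at 37 °C. MTT added for 4 h, formazan dissolved in DMSO, absorbance read at 540 nm; mean of triplicates.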

MDA-MB-468 = experiment: Cytotoxicity against human MDA-MB-468 cells after 72 hrs by MTT assay; type: cell-based; details: mda-mb-468, 72 h; in short: as §1
[7] = target: T1, Disintegrin and metalloproteinase domain-containing protein 17; experiment: Inhibition of ADAM17 in human MDA-MB-468 cells assessed as inhibition of pervanadate-induced sALCAM release by ELISA; type: cell-based
[8] = target: T1, Disintegrin and metalloproteinase domain-containing protein 17; experiment: Inhibition of ADAM17 in human A2774 cells assessed as inhibition of EGF-induced sALCAM release by ELISA; type: cell-based
[9] = Cytotoxicity against human GI-CA-N cells after 72 hrs by MTT assay; type: cell-based; in short: as §1
[10] = target: T1, Disintegrin and metalloproteinase domain-containing protein 17; experiment: Inhibition of ADAM17 in human SKOV3 cells assessed as inhibition of constitutive sALCAM release by ELISA; type: cell-based, SK-OV-3
[11] = target: T1, Disintegrin and metalloproteinase domain-containing protein 17; experiment: Inhibition of ADAM17 in human A2774 cells assessed as inhibition of pervanadate-induced sALCAM release by ELISA; type: cell-based
[12] = target: T1, Disintegrin and metalloproteinase domain-containing protein 17; experiment: Inhibition of ADAM17 in human MCF7 cells assessed as inhibition of constitutive sALCAM release by ELISA; type: cell-based
[13] = target: T1, Disintegrin and metalloproteinase domain-containing protein 17; experiment: Inhibition of ADAM17 in human MDA-MB-468 cells assessed as inhibition of EGF-induced sALCAM release by ELISA; type: cell-based
[14] = Cytotoxicity against human A2774 cells after 72 hrs by MTT assay; type: cell-based; details: a2774, 72 h; in short: as §1
[15] = target: T1, Disintegrin and metalloproteinase domain-containing protein 17; experiment: Inhibition of ADAM17 in human MCF7 cells assessed as inhibition of EGF-induced sALCAM release by ELISA; type: cell-based
MCF7 = experiment: Cytotoxicity against human MCF7 cells after 72 hrs by MTT assay; type: cell-based; details: mcf7, 72 h; in short: as §1
[16] = target: T1, Disintegrin and metalloproteinase domain-containing protein 17; experiment: Inhibition of ADAM17 in human A2774 cells assessed as inhibition of constitutive sALCAM release by ELISA; type: cell-based
[17] = target: T1, Disintegrin and metalloproteinase domain-containing protein 17; experiment: Inhibition of ADAM17 in human MDA-MB-468 cells assessed as inhibition of constitutive sALCAM release by ELISA; type: cell-based
[18] = target: T1, Disintegrin and metalloproteinase domain-containing protein 17; experiment: Inhibition of ADAM17 in human GI-CA-N cells assessed as inhibition of constitutive sALCAM release by ELISA; type: cell-based
[19] = target: T1, Disintegrin and metalloproteinase domain-containing protein 17; experiment: Inhibition of ADAM17 in human GI-CA-N cells assessed as inhibition of pervanadate-induced sALCAM release by ELISA; type: cell-based
[20] = target: T1, Disintegrin and metalloproteinase domain-containing protein 17; experiment: Inhibition of ADAM17 in human SKOV3 cells assessed as inhibition of EGF-induced sALCAM release by ELISA; type: cell-based, SK-OV-3
[21] = target: T1, Disintegrin and metalloproteinase domain-containing protein 17; experiment: Inhibition of ADAM17 in human MCF7 cells assessed as inhibition of pervanadate-induced sALCAM release by ELISA; type: cell-based

Chain of 72 kDa type IV collagenase (P08253 whole entry): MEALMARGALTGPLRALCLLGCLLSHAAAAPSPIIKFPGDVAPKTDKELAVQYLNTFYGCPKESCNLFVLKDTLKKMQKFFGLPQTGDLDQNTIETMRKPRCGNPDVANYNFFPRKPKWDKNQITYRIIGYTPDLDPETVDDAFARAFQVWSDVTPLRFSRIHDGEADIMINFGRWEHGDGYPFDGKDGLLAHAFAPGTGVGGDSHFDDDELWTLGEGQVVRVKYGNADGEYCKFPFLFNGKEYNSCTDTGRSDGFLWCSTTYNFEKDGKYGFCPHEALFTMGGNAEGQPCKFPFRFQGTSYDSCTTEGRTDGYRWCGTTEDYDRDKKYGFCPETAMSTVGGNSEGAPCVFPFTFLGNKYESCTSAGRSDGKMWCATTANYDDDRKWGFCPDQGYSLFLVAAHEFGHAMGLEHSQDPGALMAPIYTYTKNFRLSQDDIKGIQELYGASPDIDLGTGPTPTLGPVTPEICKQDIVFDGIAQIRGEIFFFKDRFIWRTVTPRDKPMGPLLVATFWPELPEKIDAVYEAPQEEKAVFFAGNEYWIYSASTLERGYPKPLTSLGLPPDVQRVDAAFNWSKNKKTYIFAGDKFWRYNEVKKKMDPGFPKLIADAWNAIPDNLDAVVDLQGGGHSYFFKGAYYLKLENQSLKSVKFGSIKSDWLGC
T1 sequence (P78536 whole entry, the tested form may be a part): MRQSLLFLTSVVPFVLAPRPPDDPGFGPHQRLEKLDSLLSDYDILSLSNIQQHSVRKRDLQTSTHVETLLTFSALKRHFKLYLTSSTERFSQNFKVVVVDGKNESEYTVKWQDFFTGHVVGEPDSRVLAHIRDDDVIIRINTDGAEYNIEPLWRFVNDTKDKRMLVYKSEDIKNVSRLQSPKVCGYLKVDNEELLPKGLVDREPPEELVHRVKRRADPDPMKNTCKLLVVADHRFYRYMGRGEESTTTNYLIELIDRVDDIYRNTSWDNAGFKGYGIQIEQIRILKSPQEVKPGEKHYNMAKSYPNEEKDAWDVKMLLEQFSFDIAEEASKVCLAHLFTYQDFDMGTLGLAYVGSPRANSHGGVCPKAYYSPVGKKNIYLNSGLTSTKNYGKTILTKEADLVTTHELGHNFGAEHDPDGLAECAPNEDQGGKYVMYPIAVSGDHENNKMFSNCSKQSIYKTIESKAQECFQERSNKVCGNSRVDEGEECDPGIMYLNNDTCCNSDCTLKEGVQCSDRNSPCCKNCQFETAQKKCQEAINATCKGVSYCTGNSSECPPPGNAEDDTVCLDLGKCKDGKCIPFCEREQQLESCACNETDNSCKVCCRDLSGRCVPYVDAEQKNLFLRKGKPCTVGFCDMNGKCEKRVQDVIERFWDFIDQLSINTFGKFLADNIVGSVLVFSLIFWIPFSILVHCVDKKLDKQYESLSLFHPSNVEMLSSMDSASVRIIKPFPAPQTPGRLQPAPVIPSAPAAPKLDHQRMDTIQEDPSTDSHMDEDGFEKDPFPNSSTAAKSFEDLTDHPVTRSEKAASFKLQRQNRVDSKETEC
Chain of Matrix metalloproteinase-9 (P14780 whole entry, the tested form may be a part): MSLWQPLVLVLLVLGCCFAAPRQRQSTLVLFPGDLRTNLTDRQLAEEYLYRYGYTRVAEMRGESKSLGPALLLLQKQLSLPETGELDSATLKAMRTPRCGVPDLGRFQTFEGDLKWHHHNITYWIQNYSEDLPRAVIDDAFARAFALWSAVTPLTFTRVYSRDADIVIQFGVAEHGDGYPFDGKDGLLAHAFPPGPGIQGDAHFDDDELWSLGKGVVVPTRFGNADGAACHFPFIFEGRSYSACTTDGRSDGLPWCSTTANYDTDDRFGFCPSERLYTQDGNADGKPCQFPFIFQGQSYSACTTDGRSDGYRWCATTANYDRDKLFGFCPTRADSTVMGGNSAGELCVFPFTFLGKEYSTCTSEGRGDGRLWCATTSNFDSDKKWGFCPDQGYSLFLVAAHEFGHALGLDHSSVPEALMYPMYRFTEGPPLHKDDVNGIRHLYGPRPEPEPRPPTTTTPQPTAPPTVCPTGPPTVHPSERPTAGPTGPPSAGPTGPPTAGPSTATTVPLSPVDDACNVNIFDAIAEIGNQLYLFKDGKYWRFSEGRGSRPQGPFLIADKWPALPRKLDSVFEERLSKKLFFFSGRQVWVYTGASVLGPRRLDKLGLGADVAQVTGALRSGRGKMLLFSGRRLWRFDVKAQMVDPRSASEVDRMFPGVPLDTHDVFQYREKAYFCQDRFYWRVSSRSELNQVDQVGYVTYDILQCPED

Structure (SMILES)	IC50 [1] [nM]	IC50 [2] [nM]	IC50 [4] [nM]	IC50 [5] [nM]	IC50 (Interstitial collagenase) [nM]	inhibition [6] [%]	other results
CC#CCOc1ccc(S(=O)(=O)N(CC(C)C)[C@H](CCN2C(=O)c3ccccc3C2=O)C(=O)NO)cc1	13	59	21	29	400		IC50 [3]: 2000 nM
CC(=O)NCC[C@@H](NS(=O)(=O)c1ccc(Br)cc1)C(=O)NO	190	110	190	300	1500		IC50 [3]: 2300 nM
COc1ccc(S(=O)(=O)N(CC(=O)NO)CC(C)C)cc1	4.8	2300	13	13		26	
COc1ccc(S(=O)(=O)N(CC(C)C)[C@@H](C(=O)NO)C(C)C)cc1	7.2	1100	29	16	56	9	
O=C(NO)[C@@H](CCN1C(=O)c2ccccc2C1=O)NS(=O)(=O)c1ccc(-c2ccccc2C(F)(F)F)cc1	430	44000	390	1800	5000		
CC(C)ON(CC(=O)NO)S(=O)(=O)c1ccc(-c2ccccc2)cc1		120000				0	
O=C(CNS(=O)(=O)c1ccc(Br)cc1)NO	290	3900	40	360	270	13	
CC(C)CN(CC(=O)NO)S(=O)(=O)c1ccc(-c2ccccc2)cc1		53000				14	
CC(=O)NCC[C@@H](NS(=O)(=O)c1ccc(-c2ccccc2)cc1)C(=O)NO	8.6	300	0.7	34	196		
COc1ccc(S(=O)(=O)N(OC(C)C)[C@@H](C(=O)NO)C(C)C)cc1	170	10000	190	240	1100	0	
COc1ccc(S(=O)(=O)N(CC(=O)NO)OC(C)C)cc1	4100	180000	5000	9500	110000	0	
O=C(CNS(=O)(=O)c1ccc(-c2ccccc2)cc1)NO		2400				35	
CC#CCOc1ccc(S(=O)(=O)N[C@H](CCN2C(=O)c3ccccc3C2=O)C(=O)NO)cc1	3.5	0.7	4.2	4.3	350		Activity (SK-OV-3): Not Active; Activity (MDA-MB-468): Not Active; IC50 [7]: 800 nM; IC50 [8]: 550 nM; Activity [9]: Not Active; IC50 [10]: 2600 nM; IC50 [11]: 15 nM; IC50 [12]: 1400 nM; IC50 [3]: 190 nM; IC50 [13]: 280 nM; Activity [14]: Not Active; IC50 [15]: 760 nM; Activity (MCF7): Not Active; IC50 [16]: 1100 nM; IC50 [17]: 1700 nM; IC50 [6]: 15 nM; IC50 [18]: 97 nM; IC50 [19]: 73 nM; IC50 [20]: 4.3 nM; IC50 [21]: 51 nM
COc1ccc(S(=O)(=O)N(Cc2cccnc2)[C@@H](C(=O)NO)C(C)C)cc1.Cl [CGS-27023A]		160				33	Activity (SK-OV-3): Not Active; Activity (MDA-MB-468): Not Active; IC50 [7]: 10000 nM; IC50 [8]: 3200 nM; Activity [9]: Not Active; IC50 [10]: 13000 nM; IC50 [11]: 380 nM; IC50 [12]: 6900 nM; IC50 [3]: 890 nM; IC50 [13]: 750 nM; Activity [14]: Not Active; IC50 [15]: 3000 nM; Activity (MCF7): Not Active; IC50 [16]: 18000 nM; IC50 [17]: 1400 nM; IC50 [18]: 4400 nM; IC50 [19]: 1100 nM; IC50 [20]: 110 nM; IC50 [21]: 750 nM
CC#CCOc1ccc(S(=O)(=O)N[C@H](CCNC(=O)OCc2ccccc2)C(=O)NO)cc1	46	1.6	17	210	1100		Activity (SK-OV-3): Not Active; Activity (MDA-MB-468): Not Active; IC50 [7]: 1100 nM; IC50 [8]: 890 nM; Activity [9]: Not Active; IC50 [11]: 11 nM; IC50 [12]: 1600 nM; IC50 [3]: 240 nM; IC50 [13]: 110 nM; Activity [14]: Not Active; IC50 [15]: 420 nM; Activity (MCF7): Not Active; IC50 [16]: 260 nM; IC50 [17]: 420 nM; IC50 [6]: 11 nM; IC50 [18]: 90 nM; IC50 [19]: 500 nM; IC50 [20]: 3.2 nM; IC50 [21]: 53 nM
O=C(NO)[C@@H](CCN1C(=O)c2ccccc2C1=O)NS(=O)(=O)c1ccc(Br)cc1	1.1	210	1.5	0.9	4		
COc1ccc(S(=O)(=O)NCC(=O)NO)cc1				210		32	
